ChEMBL document CHEMBL2146385, “Synthesis and antiviral evaluation of bis(POM) prodrugs of (E)-[4'-phosphono-but-2'-en-1'-yl]purine nucleosides” (Eur J Med Chem, 2012)
Calls of active or inactive are those of the source. The rule behind the calls is not given here.

How the values were obtained:
Influenza A virus [1] = test: Antiviral activity against Influenza A virus H1N1 infected in MDCK assessed as inhibition of virus-induced cytopathicity after 3 days; assay type: functional, organism-based
[2] = Cytotoxicity against HEL assessed as minimum compound concentration causes microscopically detectable alteration of cell morphology after 3 days; assay type: cell-based; conditions: human, HEL cells
Punta Toro virus = test: Antiviral activity against Punta Toro virus infected in african green monkey Vero assessed as inhibition of virus-induced cytopathicity after 3 days; assay type: functional, organism-based
Procedure, shortened: (§1)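 Confluent cell monolayers infected with 100 CCID50 of virus in the presence of test compound at 100, 20,... μM. Cytopathicity was scored once it was complete in untreated infected controls.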

Influenza A virus [3] = test: Antiviral activity against Influenza A virus H3N2 infected in MDCK assessed as inhibition of virus-induced cytopathicity after 3 days; assay type: functional, organism-based
Human alphaherpesvirus 3 [4] = test: Antiviral activity against thymidine kinase-deficient VZV 07/1 infected in human HEL cells assessed as reduction of virus-induced cytopathogenicity after 3 days; assay type: functional, organism-based; conditions: Human alphaherpesvirus 3, 07/1, HEL, 72 h
Human alphaherpesvirus 1 [5] = test: Antiviral activity against HSV1 KOS infected in HEL assessed as inhibition of virus-induced cytopathicity after 3 days; assay type: functional, organism-based; conditions: Human alphaherpesvirus 1, KOS, 72 h
[6] = Cytotoxicity against HEL after 3 days; assay type: cell-based; conditions: human, HEL cells
Procedure, shortened: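 HEL cells were seeded at 5×10^3 cells/well and allowed to grow for 24 h, then given medium with varying compound concentrations. After 3 days at 37 °C, cells were counted with a Coulter counter.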

Felid alphaherpesvirus 1 = test: Antiviral activity against Feline herpesvirus infected in CRFK cells assessed as inhibition of virus-induced cytopathicity after 3 days; assay type: functional, organism-based; conditions: Felid alphaherpesvirus 1, CRFK, 72 h
Human respirovirus 3 = test: Antiviral activity against Parainfluenza-3 virus infected in african green monkey Vero assessed as inhibition of virus-induced cytopathicity after 3 days; assay type: functional, organism-based; procedure, shortened: as §1
Human alphaherpesvirus 2 = test: Antiviral activity against HSV2 G infected in HEL assessed as inhibition of virus-induced cytopathicity after 3 days; assay type: functional, organism-based; conditions: Human alphaherpesvirus 2, strain G, 72 h; procedure, shortened: as §1
Vaccinia virus = test: Antiviral activity against Vaccinia virus infected in HEL assessed as inhibition of virus-induced cytopathicity after 3 days; assay type: functional, organism-based; conditions: Orthopoxvirus vaccinia, 72 h
Human alphaherpesvirus 3 [7] = test: Antiviral activity against VZV OKA expressing thymidine kinase infected in HEL cells assessed as inhibition of virus-induced cytopathogenicity after 3 days; assay type: functional, cell-based; conditions: Human alphaherpesvirus 3, strain Oka vaccine, 72 h
[8] = system: Mammalian orthoreovirus 1; test: Antiviral activity against Reovirus-1 infected in african green monkey Vero assessed as inhibition of virus-induced cytopathicity after 3 days; assay type: functional, organism-based; procedure, shortened: as §1
[9] = system: Vesicular stomatitis virus; test: Antiviral activity against Vesicular stomatitis virus infected in MDCK assessed as inhibition of virus-induced cytopathicity after 3 days; assay type: functional, organism-based
[10] = Cytotoxicity against CRFK cells after 3 days; assay type: cell-based, Felis catus; conditions: cat
Coxsackievirus B4 = test: Antiviral activity against Coxsackievirus B4 infected in human HeLa assessed as inhibition of virus-induced cytopathicity after 3 days; assay type: functional, organism-based; procedure, shortened: as §1
Influenza B virus = test: Antiviral activity against Influenza B virus infected in MDCK assessed as inhibition of virus-induced cytopathicity after 3 days; assay type: functional, organism-based
[11] = system: Respiratory syncytial virus; test: Antiviral activity against Respiratory syncytial virus infected in human HeLa assessed as inhibition of virus-induced cytopathicity after 3 days; assay type: functional, organism-based; procedure, shortened: as §1
[12] = system: Vesicular stomatitis virus; test: Antiviral activity against Vesicular stomatitis virus infected in human HeLa assessed as inhibition of virus-induced cytopathicity after 3 days; assay type: functional, organism-based
Human alphaherpesvirus 1 [13] = test: Antiviral activity against acyclovir-resistant thymidine kinase deficient HSV1 KOS infected in HEL assessed as inhibition of virus-induced cytopathicity after 3 days; assay type: functional, organism-based; conditions: Human alphaherpesvirus 1, KOS, 72 h
Sindbis virus = test: Antiviral activity against Sindbis virus infected in african green monkey Vero assessed as inhibition of virus-induced cytopathicity after 3 days; assay type: functional, organism-based; procedure, shortened: as §1
CCRF-CEM = test: Cytotoxicity against human CEM cells; assay type: cell-based
[14] = Selectivity index, ratio of CC50 for human CEM cells to EC50 for HIV2 ROD; assay type: toxicity, cell-based, CCRF-CEM; conditions: read-out: Ratio CC50/EC50
HeLa = test: Cytotoxicity against human HeLa cells; assay type: cell-based
[15] = system: Human immunodeficiency virus 2; test: Antiviral activity against HIV2 ROD infected in human CEM cells assessed as inhibition of virus-induced giant cell formation after 4 days; assay type: functional, organism-based; conditions: Human immunodeficiency virus 2, ISOLATE ROD, CCRF-CEM, 96 h
Procedure, shortened: (§2)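 Human CEM cells (~3×10^5 cells/cm3) were infected with 100 CCID50 of HIV-1(IIIB) or HIV-2(ROD) per ml and seeded into wells containing compound dilutions. After 4 days at 37 °C, giant cell formation was examined microscopically.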

L1210 = test: Cytotoxicity against mouse L1210 cells; assay type: cell-based
[16] = system: Human immunodeficiency virus 1; test: Antiviral activity against HIV1 3B infected in human CEM cells assessed as inhibition of virus-induced giant cell formation after 4 days; assay type: functional, organism-based; conditions: Human immunodeficiency virus 1, 3B, CCRF-CEM, 96 h; procedure, shortened: as §2

Row | SMILES | Activity (Influenza A virus [1]) | MCC at 72 h [2] | Activity (Punta Toro virus) | Activity (Influenza A virus [3]) | EC50 (Human alphaherpesvirus 3 [4]) | EC50 (Human alphaherpesvirus 1 [5]) | CC50 at 72 h [6] | EC50 (Felid alphaherpesvirus 1) | Activity (Human respirovirus 3) | EC50 (Human alphaherpesvirus 2) | EC50 (Vaccinia virus) | EC50 (Human alphaherpesvirus 3 [7]) | Activity [8] | Activity [9] | Activity (Coxsackievirus B4) | Activity (Influenza B virus) | Activity [11] | Activity [12] | EC50 (Human alphaherpesvirus 1 [13]) | Activity (Sindbis virus) | further results
1 | CC(C)(C)C(=O)OCOP(=O)(C/C=C/Cn1cnc2c(=O)[nH]c(N)nc21)OCOC(=O)C(C)(C)C | inactive | > 100 µM | inactive | inactive | 0.8 µM | 3.9 µM | 4.1 µM | 11 µM | inactive | 7.8 µM | 100 µM | 1.05 µM | inactive | inactive | inactive | inactive | inactive | inactive | 5.8 µM | inactive | CC50 at 72 h [10]: > 100 µM
2 | Nc1nc2c(ncn2COC(CO)CO)c(=O)[nH]1 [GANCICLOVIR] | – | – | – | – | – | – | – | 1.2 µM | – | – | – | – | – | – | – | – | – | – | – | – | CC50 at 72 h [10]: > 100 µM
3 | COc1nc(N)nc2c1ncn2C/C=C/CP(=O)(OCOC(=O)C(C)(C)C)OCOC(=O)C(C)(C)C | inactive | > 100 µM | inactive | inactive | 0.5 µM | 6 µM | 1.6 µM | – | inactive | 6.5 µM | 16 µM | 0.1 µM | inactive | inactive | inactive | inactive | inactive | inactive | 7.5 µM | inactive | IC50 (CCRF-CEM): 8 µM; selectivity ratio [14]: 28.5; IC50 (HeLa): 37 µM; EC50 [15]: 0.28 µM; IC50 (L1210): 37 µM; EC50 [16]: > 0.4 µM
4 | CC(C)(C)C(=O)OCOP(=O)(C/C=C/Cn1cnc2c(N)nc(N)nc21)OCOC(=O)C(C)(C)C | inactive | > 100 µM | inactive | inactive | 12 µM | 20 µM | 36 µM | – | inactive | 20 µM | > 20 µM | 6.8 µM | inactive | inactive | inactive | inactive | inactive | inactive | 20 µM | inactive | IC50 (CCRF-CEM): 46 µM; selectivity ratio [14]: 7.3; IC50 (HeLa): 128 µM; EC50 [15]: 6.3 µM; IC50 (L1210): 128 µM; EC50 [16]: 6.6 µM
5 | CC(C)c1ccc(Nc2ncnc3c2ncn3C/C=C/CP(=O)(OCOC(=O)C(C)(C)C)OCOC(=O)C(C)(C)C)cc1 | inactive | 100 µM | inactive | inactive | > 20 µM | > 100 µM | 32.3 µM | – | inactive | > 100 µM | > 100 µM | > 20 µM | inactive | inactive | inactive | inactive | inactive | inactive | > 100 µM | inactive | –
6 | CCCCNc1ncnc2c1ncn2C/C=C/CP(=O)(OCOC(=O)C(C)(C)C)OCOC(=O)C(C)(C)C | inactive | > 100 µM | inactive | inactive | > 100 µM | > 100 µM | 37.2 µM | – | inactive | > 100 µM | > 100 µM | 100 µM | inactive | inactive | inactive | inactive | inactive | inactive | > 100 µM | inactive | –
